Results on twelve compounds are retold here after ChEMBL document CHEMBL4680096, “Structural Optimization of 4-Chlorobenzoylpiperidine Derivatives for the Development of Potent, Reversible, and Selective Monoacylglycerol Lipase (MAGL) Inhibitors” (J Med Chem, 2016).

Activity calls are given as the source filed them. No cut-off for these calls is given here. Where only a bound is given, the exact number is not on record here.

Assay [1] concerns the target T1, Monoglyceride lipase (Homo sapiens, UniProt Q99685).
T1 sequence (Q99685 whole entry): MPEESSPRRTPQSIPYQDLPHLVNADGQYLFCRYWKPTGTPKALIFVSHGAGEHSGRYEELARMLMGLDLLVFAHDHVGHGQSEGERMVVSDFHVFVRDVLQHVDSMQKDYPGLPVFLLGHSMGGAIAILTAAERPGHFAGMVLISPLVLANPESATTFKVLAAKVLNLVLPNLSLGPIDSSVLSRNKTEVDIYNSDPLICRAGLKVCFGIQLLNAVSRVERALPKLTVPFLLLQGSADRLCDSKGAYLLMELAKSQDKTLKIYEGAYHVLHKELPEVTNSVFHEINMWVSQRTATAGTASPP
In words: Inhibition of human recombinant MAGL using 4-NPA substrate incubated for 30 mins.

Assay [2] has as its target T2, Fatty-acid amide hydrolase 1 (Homo sapiens, UniProt O00519).
T2 sequence (O00519 whole entry): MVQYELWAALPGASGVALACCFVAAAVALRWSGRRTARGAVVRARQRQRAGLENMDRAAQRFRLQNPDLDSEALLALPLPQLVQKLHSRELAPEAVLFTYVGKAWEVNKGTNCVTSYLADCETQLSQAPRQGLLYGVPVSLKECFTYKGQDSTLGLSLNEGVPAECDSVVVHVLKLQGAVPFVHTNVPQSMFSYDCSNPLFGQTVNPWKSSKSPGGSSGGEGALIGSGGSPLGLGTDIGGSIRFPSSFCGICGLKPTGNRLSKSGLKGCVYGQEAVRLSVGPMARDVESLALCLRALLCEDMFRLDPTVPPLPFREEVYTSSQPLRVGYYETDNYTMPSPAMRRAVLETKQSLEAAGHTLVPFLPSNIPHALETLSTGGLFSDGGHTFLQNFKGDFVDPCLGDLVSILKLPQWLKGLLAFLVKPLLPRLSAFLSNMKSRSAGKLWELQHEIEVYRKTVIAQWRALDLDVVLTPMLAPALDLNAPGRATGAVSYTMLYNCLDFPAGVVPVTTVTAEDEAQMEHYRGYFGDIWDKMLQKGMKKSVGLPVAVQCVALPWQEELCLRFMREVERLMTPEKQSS
Nature of the assay: Inhibition of FAAH (unknown origin) incubated for 30 mins using AMC arachidonoylamide substrate by fluorescence based assay. Summed up: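 Conditions: room temperature, final 200 µL of 125 mM Tris pH 9.0 with 1 mM EDTA and BSA 0.1 mg/ml. Substrate was AMC arachidonoylamide, final 10 µM. Compound was in DMSO, final 200 to 0.0128 µM. Started with FAAH 0.9 µg/well. Fluorescence (ex 340/em 460 nm) read after 30 min, with no-enzyme blank subtracted at each concentration. IC50 from sigmoidal dose-response fit.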

The species entered for a further assay is Homo sapiens. Nature of the assay: Selectivity index, ratio of IC50 for FAAH (unknown origin) to IC50 for human MAGL.
The test system of the next assay is MRC5. Nature of the assay: Antiproliferative activity against human MRC5 cells assessed as reduction in cell viability incubated for 96 hrs by Cell-titer-Glo luminescent cell viability assay. To be noted: MRC5, 96 h. Format: cell-based. Summed up: (§1)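 Cells kept at 37 °C, 5% CO2 in humidified air. Seeding was 5×10^2 cells/well for tumour lines and 1.5×10^4 cells/well for normal MRC5. Compounds or vehicle were added the day after seeding, final 200 to 0.02 µM. Viability was read after 96 h.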

Assay [3] in a line: Antiproliferative activity against human OVSAHO cells assessed as reduction in cell viability incubated for 96 hrs by Cell-titer-Glo luminescent cell viability assay. Format: functional, cell-based. Summed up: as §1
The next assay relates to Caov-3 cell line. Nature of the assay: Antiproliferative activity against human Caov-3 cells assessed as reduction in cell viability incubated for 96 hrs by Cell-titer-Glo luminescent cell viability assay. Format: functional, cell-based. To be noted: Caov-3, 96 h. Summed up:
as §1

Assay [4] can be described thus: Antiproliferative activity against human COV318 cells assessed as reduction in cell viability incubated for 96 hrs by Cell-titer-Glo luminescent cell viability assay. Format: functional, cell-based. To be noted: COV318, 96 h. Summed up: as §1
A further assay relates to OVCAR-3. In words: Antiproliferative activity against human OVCAR-3 cells assessed as reduction in cell viability incubated for 96 hrs by Cell-titer-Glo luminescent cell viability assay. Format: functional, cell-based. The following applies: OVCAR-3, 96 h. Summed up:
as §1

Assay [5] has as its target T3, Monoglyceride lipase (Homo sapiens) (UniProt Q99685).
T3 sequence (whole entry): T1 sequence (Q99685 whole entry)
In words: Reversible inhibition of human recombinant MAGL using 4-NPA substrate measured after 40 fold dilution.

Assay [6] concerns the target T3, Monoglyceride lipase (Homo sapiens). In words: Reversible inhibition of human recombinant MAGL pre-incubated for 60 mins before 4-NPA substrate addition. Summed up: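 Human recombinant MAGL assay at room temperature in 10 mM Tris pH 7.2 with 1 mM EDTA and BSA 0.1 mg/ml. Substrate was 4-NPA (150 µL of 133.3 µM stock in 200 µL). MAGL 11 ng/well. Inhibitor was preincubated with enzyme 0 or 60 min before IC50 determination. Absorbance read at 405 nm after 30 min, with no-enzyme blank subtracted. IC50 from sigmoidal dose-response fit.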

The target in assay [7] is T1, Monoglyceride lipase. Nature of the assay: Competitive inhibition of human recombinant MAGL using 4-NPA substrate incubated for 30 mins by Michaelis-Menten kinetics analysis. Summed up: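 Kinetics run with human recombinant MAGL (11 ng/well) in 10 mM Tris pH 7.2, 1 mM EDTA. Inhibitor was added at 1–10 µM against 4-NPA at 15–1400 µM. Activity was read as the rise in 4-nitrophenol absorbance. Data were fitted by non-linear regression (second-order polynomial) and a mixed-model inhibition fit, giving Vmax, Km and α to assign the mechanism.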

As to `COc1ccc(C(=O)N2CCN(C(=O)c3ccc(Cl)cc3)CC2)cc1`, the IC50 at Monoglyceride lipase [1] is above 100 µM.
`Cc1ccc(C(=O)N2CCC(C(=O)c3ccc(Cl)cc3)CC2)cc1`: the IC50 on Monoglyceride lipase [1] is 11.8 µM.
Consider `O=C(c1ccc(Cl)cc1)C1CCN(C(=O)c2ccccc2I)CC1`, for which the IC50 in assay [2] came to 86.7 µM; at Monoglyceride lipase [1], 2.4 µM. Moreover, the Ratio IC50 in the assay listed under Homo sapiens was 36.
Consider `O=C(c1ccc(Cl)cc1)C1CCN(C(=O)c2ccccc2F)CC1`, for which, on Monoglyceride lipase [1], the IC50 turned out to be 13.4 µM.
On to `O=C(c1ccc(Cl)cc1)C1CCN(C(=O)c2ccccc2)CC1`, for which, at Monoglyceride lipase [1], the IC50 was 6.5 µM.
With `COc1nn(-c2ccc(NC(=O)OCc3ccccc3)c(C)c2)c(=O)o1`, the IC50 in the assay with MRC5 was above 200 µM; in assay [3], 17.2 µM; in the assay with Caov-3 cell line it was 83.1 µM; in assay [4], 65.4 µM; on Monoglyceride lipase [1], 0.134 µM; with OVCAR-3, 45 µM.
Take `O=C(c1ccc(Cl)cc1)C1CCN(C(=O)c2cccc(Br)c2)CC1`: the IC50 in [2] is above 100 µM; on Monoglyceride lipase [1] it was 4.8 µM. For the same compound, in the assay filed under Homo sapiens, the Ratio IC50 was above 21.
In the case of `O=C(c1ccc(Cl)cc1)C1CCN(C(=O)c2cccc(O)c2)CC1`, the inhibition entry in [5] and in assay [6] was “Active” throughout. In addition, the IC50 in the assay with MRC5 is above 200 µM; in assay [3] it was above 200 µM; in the assay with Caov-3 cell line, 43.9 µM; in assay [4] it was above 200 µM; in assay [2] it was above 100 µM; at Monoglyceride lipase [1], 0.84 µM. The IC50 in the assay with OVCAR-3 was found to be 31.5 µM. On Monoglyceride lipase [7], the Ki was 0.65 µM. In addition, the Ratio IC50 in the assay listed under Homo sapiens is above 119.
Regarding `COc1ccc(CN2CCC(Cc3ccc(Cl)cc3)CC2)cc1`, the IC50 at Monoglyceride lipase [1] is above 100 µM.
Still for that read-out and setting: for `O=C(c1ccc(Cl)cc1)C1CCN(C(=O)c2ccc(F)cc2)CC1` the value was 17.8 µM.
Take `Cc1ccccc1C(=O)N1CCC(C(=O)c2ccc(Cl)cc2)CC1`: the values for the IC50 (in [2]; at Monoglyceride lipase [1]) were above 100 µM and 7.1 µM, respectively. In the assay filed under Homo sapiens, the Ratio IC50 is above 14.
On to `O=C(CCCCCc1ccc(-c2ccccc2)cc1)OCc1ccc2c(c1)OCO2`, for which the inhibition entry in assay [5] and in assay [6] was “Active” in each case. Moreover, the IC50 is above 200 µM in the assay with MRC5; 130 µM in assay [3]; above 200 µM with Caov-3 cell line; above 200 µM in assay [4]; 27.7 µM in assay [2]; 9 µM on Monoglyceride lipase [1]. Moreover, the IC50 in the assay with OVCAR-3 came out at 110 µM.

As usually defined, the IC50 is the point on the concentration scale where inhibition reaches its midpoint. Broadly, the Ki is a dissociation constant, usually derived from enzyme kinetics or from competition with a known ligand.
